# Measurements reported in PubChem BioAssay AID1267 (The Scripps Research Institute Molecular Screening Center, 2008).
# About 770 (64%) of roughly 1,200 compounds were called active.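 How the source made its calls: active means percent activation of the STAT3 luciferase reporter above a set limit taken from the earlier primary screen (cut at about 130% in these data); inactive means the rest.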 So high a share suggests a set chosen from earlier hits. Not all results are given here.
# Test: STAT3 reporter potentiators, retest of hits, confirmation, U3A cells, luciferase, luminescence (AID 1267);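 further: 0% = background signal of medium plus substrate and 100% = median of IL-6 with DMSO wells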
# Conditions: IL-6 potentiation, at 5.7 µM, active compounds read high
# How it was run: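 System: STAT1-null U3A cells carrying STAT3-luciferase reporter; Read-out: % potentiation versus median IL-6 plus DMSO wells, background-subtracted; Times: 1 h pretreatment, 6 h IL-6, 37 °C; Also added: IL-6 stimulus at 33 ng/mL final; Measured by: luminescence.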
row,Structure (SMILES),potentiation (% of control)
1,CCC/C(=N\O)c1c[nH]c2ccccc12,143% (active)
2,COc1cc(-n2c(=S)[nH]c3ccc(C)cc3c2=O)c(Cl)cc1Cl,129% (inactive)
